Measurements as given in ChEMBL document CHEMBL2057188, “Hybridizing ability and nuclease resistance profile of backbone modified cationic phosphorothioate oligonucleotides” (Bioorg Med Chem, 2012).

assay: Stability in presence of Crotalus admanteus venom phosphodiesterase assessed as intact compound level at 5.5 uM in 50 mM Tris-Hcl buffer (pH 7.5) containing 10 mM MgCl2 incubated for 15 mins at 37 degC by HPLC; format: ADME; details: pH 7.5, 0.25 h
Outline: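 12-mers are first trimmed from the 3′ end with the venom 3′-exonuclease to give 7-mer substrates, which are purified by RP-HPLC. These are then re-incubated with enzyme in 50 mM Tris-HCl pH 7.5 with 10 mM MgCl2 at 37 °C for 15 min. The enzyme is heat-inactivated at 90 °C for 5 min, and the fraction of intact ODN remaining is quantified by HPLC.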

Q: For Cc1cn([C@H]2C[C@H](OP(=O)(O)O)[C@@H](CO[P@](=O)(O[C@H]3C[C@H](n4cc(C)c(=O)[nH]c4=O)O[C@@H]3COP(=O)(O)O[C@H]3C[C@H](n4cc(C)c(=O)[nH]c4=O)O[C@@H]3COP(=O)(O)O[C@H]3C[C@H](n4cc(C)c(=O)[nH]c4=O)O[C@@H]3COP(=O)(O)O[C@H]3C[C@H](n4ccc(N)nc4=O)O[C@@H]3COP(=O)(O)O[C@H]3C[C@H](n4ccc(N)nc4=O)O[C@@H]3COP(=O)(O)O[C@H]3C[C@H](n4ccc(N)nc4=O)O[C@@H]3CO)SCCCCCCN)O2)c(=O)[nH]c1=O, which Stability is on record?
A: Stable

Q: Which Stability does the source give for Cc1cn([C@H]2C[C@H](OP(=O)(O)O)[C@@H](CO[P@](=O)(O[C@H]3C[C@H](n4cc(C)c(=O)[nH]c4=O)O[C@@H]3COP(=O)(O)O[C@H]3C[C@H](n4cc(C)c(=O)[nH]c4=O)O[C@@H]3COP(=O)(O)O[C@H]3C[C@H](n4cc(C)c(=O)[nH]c4=O)O[C@@H]3COP(=O)(O)O[C@H]3C[C@H](n4ccc(N)nc4=O)O[C@@H]3COP(=O)(O)O[C@H]3C[C@H](n4ccc(N)nc4=O)O[C@@H]3COP(=O)(O)O[C@H]3C[C@H](n4ccc(N)nc4=O)O[C@@H]3CO)SCCN)O2)c(=O)[nH]c1=O here?
A: Stable

Q: Which Stability does the source give for Cc1cn([C@H]2C[C@H](OP(=O)(O)O)[C@@H](CO[P@](=O)(S)O[C@H]3C[C@H](n4cc(C)c(=O)[nH]c4=O)O[C@@H]3COP(=O)(O)O[C@H]3C[C@H](n4cc(C)c(=O)[nH]c4=O)O[C@@H]3COP(=O)(O)O[C@H]3C[C@H](n4cc(C)c(=O)[nH]c4=O)O[C@@H]3COP(=O)(O)O[C@H]3C[C@H](n4ccc(N)nc4=O)O[C@@H]3COP(=O)(O)O[C@H]3C[C@H](n4ccc(N)nc4=O)O[C@@H]3COP(=O)(O)O[C@H]3C[C@H](n4ccc(N)nc4=O)O[C@@H]3CO)O2)c(=O)[nH]c1=O here?
A: Stable

Q: Which Stability does the source give for Cc1cn([C@H]2C[C@H](OP(=O)(O)O)[C@@H](CO[P@@](=O)(O[C@H]3C[C@H](n4cc(C)c(=O)[nH]c4=O)O[C@@H]3COP(=O)(O)O[C@H]3C[C@H](n4cc(C)c(=O)[nH]c4=O)O[C@@H]3COP(=O)(O)O[C@H]3C[C@H](n4cc(C)c(=O)[nH]c4=O)O[C@@H]3COP(=O)(O)O[C@H]3C[C@H](n4ccc(N)nc4=O)O[C@@H]3COP(=O)(O)O[C@H]3C[C@H](n4ccc(N)nc4=O)O[C@@H]3COP(=O)(O)O[C@H]3C[C@H](n4ccc(N)nc4=O)O[C@@H]3CO)SCCCCCCN)O2)c(=O)[nH]c1=O here?
A: Stable

Q: For Cc1cn([C@H]2C[C@H](OP(=O)(O)O)[C@@H](CO[P@@](=O)(O[C@H]3C[C@H](n4cc(C)c(=O)[nH]c4=O)O[C@@H]3COP(=O)(O)O[C@H]3C[C@H](n4cc(C)c(=O)[nH]c4=O)O[C@@H]3COP(=O)(O)O[C@H]3C[C@H](n4cc(C)c(=O)[nH]c4=O)O[C@@H]3COP(=O)(O)O[C@H]3C[C@H](n4ccc(N)nc4=O)O[C@@H]3COP(=O)(O)O[C@H]3C[C@H](n4ccc(N)nc4=O)O[C@@H]3COP(=O)(O)O[C@H]3C[C@H](n4ccc(N)nc4=O)O[C@@H]3CO)SCCN)O2)c(=O)[nH]c1=O, which Stability is on record?
A: Stable
